Each block holds one compound with its values, some of them ahead of it.
How the values were obtained:
[1] = target: T1, Dipeptidyl peptidase 1 (Homo sapiens, UniProt P53634); assay: Inhibition of human cathepsin C
Method in brief: (§1)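 Values are means of two independent experiments, each run in duplicate.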

[2] = target: T1, Dipeptidyl peptidase 1; assay: Inhibition of human cathepsin C at 10 uM relative to control
[3] = Aldehyde reactivity of the compound in 0.1M phosphate buffer assessed as compound remaining at pH 7.4 measured after 2 hrs in presence of propionaldehyde by HPLC-UV analysis; format: ADME; conditions: phosphate buffer with propionaldehyde, read-out: Stabilty
Method in brief: (§2)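 Each compound was spiked in bulk into propionaldehyde dissolved in 0.1 M phosphate buffer, pH 7.4. Aliquots were taken at intervals and analysed by HPLC-UV to give percent parent remaining, with incubations lasting up to 15 h. Half-life was calculated from the disappearance of parent. Where no analyte remained at 15 h, only the 2 h data were used. Adduct identity was confirmed as molecular ion +40 amu. This was a single experiment (n = 1).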

[4] = Half life of the compound in 0.1M phosphate buffer at pH 7.4 by HPLC-UV analysis; format: physicochemical; method in brief: as §2
[5] = target: T1, Dipeptidyl peptidase 1; assay: Inhibition of human cathepsin C at 1 uM relative to control
[6] = Aldehyde reactivity of the compound in 0.1M phosphate buffer assessed as compound remaining at pH 7.4 measured after 15 hrs in presence of propionaldehyde by HPLC-UV analysis; format: ADME; conditions: phosphate buffer with propionaldehyde, read-out: Stabilty; method in brief: as §2
[7] = target: T2, CYP2D6 (Homo sapiens, UniProt P10635); assay: Inhibition of CYP2D6 (unknown origin) at 1 uM relative to control; format: ADME
[8] = target: T3, CYP3A4 (Homo sapiens, UniProt P08684); assay: Inhibition of CYP3A4 (unknown origin) at 1 uM relative to control; format: ADME
[9] = target: T2, CYP2D6; assay: Inhibition of CYP2D6 (unknown origin) at 10 uM relative to control; format: ADME
[10] = target: T4, CYP1A2 (Homo sapiens, UniProt P05177); assay: Inhibition of CYP1A2 (unknown origin) at 10 uM relative to control; format: ADME
T4 sequence (P05177 whole entry): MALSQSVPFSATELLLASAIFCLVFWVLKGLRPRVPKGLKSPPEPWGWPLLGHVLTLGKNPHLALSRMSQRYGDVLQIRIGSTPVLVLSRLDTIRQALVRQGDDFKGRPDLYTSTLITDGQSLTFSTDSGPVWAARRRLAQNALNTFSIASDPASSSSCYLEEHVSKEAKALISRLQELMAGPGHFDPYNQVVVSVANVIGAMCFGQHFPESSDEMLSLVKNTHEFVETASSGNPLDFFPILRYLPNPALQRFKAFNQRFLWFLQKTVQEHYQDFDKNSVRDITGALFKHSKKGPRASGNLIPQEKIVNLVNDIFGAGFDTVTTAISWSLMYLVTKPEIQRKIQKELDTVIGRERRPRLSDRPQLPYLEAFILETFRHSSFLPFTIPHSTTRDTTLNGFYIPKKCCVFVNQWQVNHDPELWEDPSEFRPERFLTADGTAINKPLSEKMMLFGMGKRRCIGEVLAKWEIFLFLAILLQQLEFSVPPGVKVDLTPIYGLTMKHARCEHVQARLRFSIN

[11] = target: T5, CYP2C8 (Homo sapiens, UniProt P10632); assay: Inhibition of CYP2C8 (unknown origin) at 1 uM relative to control; format: ADME
T5 sequence (P10632 whole entry): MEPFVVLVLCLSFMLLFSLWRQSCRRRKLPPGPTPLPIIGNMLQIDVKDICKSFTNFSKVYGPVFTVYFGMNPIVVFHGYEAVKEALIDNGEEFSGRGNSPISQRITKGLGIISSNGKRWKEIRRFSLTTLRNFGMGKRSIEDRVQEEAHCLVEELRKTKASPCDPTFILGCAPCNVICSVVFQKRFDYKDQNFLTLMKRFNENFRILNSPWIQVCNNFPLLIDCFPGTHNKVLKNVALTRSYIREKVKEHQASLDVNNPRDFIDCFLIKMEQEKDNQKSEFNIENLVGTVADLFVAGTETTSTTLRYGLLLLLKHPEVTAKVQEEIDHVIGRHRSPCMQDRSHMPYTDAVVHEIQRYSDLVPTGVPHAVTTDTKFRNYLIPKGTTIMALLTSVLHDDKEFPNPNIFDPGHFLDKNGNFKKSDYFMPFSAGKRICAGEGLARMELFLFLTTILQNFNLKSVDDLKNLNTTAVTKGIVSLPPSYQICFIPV

[12] = species: Homo sapiens; assay: Selectivity for human cathepsin C over cathepsin K (unknown origin)
[13] = target: T3, CYP3A4; assay: Inhibition of CYP3A4 (unknown origin) at 10 uM relative to control; format: ADME
[14] = species: Homo sapiens; assay: Selectivity for human cathepsin C over cathepsin L (unknown origin)
[15] = Metabolic stability in mouse liver microsomes assessed as compound remaining measured after 60 mins; format: ADME, Microsome; conditions: read-out: Stabilty
Method in brief: (§3)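 The readout was percent of parent remaining after 60 min incubation with liver microsomal preparations. Values are the mean of three replicates ± SD.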

[16] = Stability of the compound in mouse plasma; format: ADME, cell-free
[17] = target: T6, CYP2C19 (Homo sapiens, UniProt P33261); assay: Inhibition of CYP2C19 (unknown origin) at 10 uM relative to control; format: ADME
[18] = Stability of the compound in rat plasma; format: ADME, cell-free
[19] = species: Homo sapiens; assay: Selectivity for human cathepsin C over cathepsin S (unknown origin)
[20] = Metabolic stability in human liver microsomes assessed as compound remaining measured after 60 mins; format: ADME, Microsome; conditions: read-out: Stabilty; method in brief: as §3
[21] = target: T7, CYP2C9 (Homo sapiens, UniProt P11712); assay: Inhibition of CYP2C9 (unknown origin) at 10 uM relative to control; format: ADME
[22] = Metabolic stability in rat liver microsomes assessed as compound remaining measured after 60 mins; format: ADME, Microsome; conditions: read-out: Stabilty; method in brief: as §3
[23] = target: T6, CYP2C19; assay: Inhibition of CYP2C19 (unknown origin) at 1 uM relative to control; format: ADME
[24] = target: T4, CYP1A2; assay: Inhibition of CYP1A2 (unknown origin) at 1 uM relative to control; format: ADME
[25] = Stability of the compound in human plasma; format: ADME, cell-free
[26] = species: Homo sapiens; assay: Selectivity for human cathepsin C over cathepsin B (unknown origin)
[27] = target: T7, CYP2C9; assay: Inhibition of CYP2C9 (unknown origin) at 1 uM relative to control; format: ADME
[28] = target: T5, CYP2C8; assay: Inhibition of CYP2C8 (unknown origin) at 10 uM relative to control; format: ADME
[29] = target: T1, Dipeptidyl peptidase 1; assay: Inhibition of cellular cathepsin C (unknown origin); method in brief: as §1
[30] = Aldehyde reactivity of the compound in 0.1M phosphate buffer assessed as compound remaining at pH 7.4 measured after 1 hr in presence of propionaldehyde by HPLC-UV analysis; format: ADME; conditions: phosphate buffer with propionaldehyde, read-out: Stabilty; method in brief: as §2

T1 sequence (P53634 25-134 limits assumed): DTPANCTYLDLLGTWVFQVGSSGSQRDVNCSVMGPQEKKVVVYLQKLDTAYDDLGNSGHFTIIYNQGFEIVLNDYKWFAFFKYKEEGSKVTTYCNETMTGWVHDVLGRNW
T1 sequence (P53634 231-394 limits assumed): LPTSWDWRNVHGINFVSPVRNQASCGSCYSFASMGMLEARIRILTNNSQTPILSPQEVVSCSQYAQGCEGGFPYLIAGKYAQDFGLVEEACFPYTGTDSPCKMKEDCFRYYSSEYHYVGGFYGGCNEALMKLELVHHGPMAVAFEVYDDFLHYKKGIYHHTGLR
T1 sequence (P53634 395-463 limits assumed): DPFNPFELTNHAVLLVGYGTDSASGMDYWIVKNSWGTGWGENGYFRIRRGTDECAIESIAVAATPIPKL
T7 sequence (P11712 whole entry): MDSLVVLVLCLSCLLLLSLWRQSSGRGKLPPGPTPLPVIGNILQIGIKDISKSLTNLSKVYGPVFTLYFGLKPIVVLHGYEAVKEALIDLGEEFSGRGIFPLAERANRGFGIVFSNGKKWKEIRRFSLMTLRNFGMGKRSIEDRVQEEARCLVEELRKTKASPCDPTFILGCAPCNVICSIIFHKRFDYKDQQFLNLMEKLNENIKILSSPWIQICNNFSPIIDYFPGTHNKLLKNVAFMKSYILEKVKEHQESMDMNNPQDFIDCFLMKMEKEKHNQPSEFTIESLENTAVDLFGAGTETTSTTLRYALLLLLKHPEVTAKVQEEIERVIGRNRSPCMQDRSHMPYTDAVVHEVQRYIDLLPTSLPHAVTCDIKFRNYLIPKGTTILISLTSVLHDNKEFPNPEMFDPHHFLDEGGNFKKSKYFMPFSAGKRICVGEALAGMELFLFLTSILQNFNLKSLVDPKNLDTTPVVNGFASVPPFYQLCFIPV
T3 sequence (P08684 whole entry): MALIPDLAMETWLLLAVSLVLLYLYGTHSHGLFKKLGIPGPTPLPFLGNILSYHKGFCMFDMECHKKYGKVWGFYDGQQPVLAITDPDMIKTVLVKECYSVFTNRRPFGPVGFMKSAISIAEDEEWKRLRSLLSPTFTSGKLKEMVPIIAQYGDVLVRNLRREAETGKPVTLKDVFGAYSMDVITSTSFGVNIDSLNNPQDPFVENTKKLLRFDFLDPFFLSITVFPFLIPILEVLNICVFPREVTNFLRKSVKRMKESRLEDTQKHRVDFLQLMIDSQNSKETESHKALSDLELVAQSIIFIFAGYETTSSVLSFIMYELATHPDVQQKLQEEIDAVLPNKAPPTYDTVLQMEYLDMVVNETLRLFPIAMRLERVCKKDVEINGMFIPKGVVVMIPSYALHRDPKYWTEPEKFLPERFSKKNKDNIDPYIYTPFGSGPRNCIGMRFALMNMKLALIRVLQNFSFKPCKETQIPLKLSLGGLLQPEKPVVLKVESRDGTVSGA
T2 sequence (P10635 whole entry): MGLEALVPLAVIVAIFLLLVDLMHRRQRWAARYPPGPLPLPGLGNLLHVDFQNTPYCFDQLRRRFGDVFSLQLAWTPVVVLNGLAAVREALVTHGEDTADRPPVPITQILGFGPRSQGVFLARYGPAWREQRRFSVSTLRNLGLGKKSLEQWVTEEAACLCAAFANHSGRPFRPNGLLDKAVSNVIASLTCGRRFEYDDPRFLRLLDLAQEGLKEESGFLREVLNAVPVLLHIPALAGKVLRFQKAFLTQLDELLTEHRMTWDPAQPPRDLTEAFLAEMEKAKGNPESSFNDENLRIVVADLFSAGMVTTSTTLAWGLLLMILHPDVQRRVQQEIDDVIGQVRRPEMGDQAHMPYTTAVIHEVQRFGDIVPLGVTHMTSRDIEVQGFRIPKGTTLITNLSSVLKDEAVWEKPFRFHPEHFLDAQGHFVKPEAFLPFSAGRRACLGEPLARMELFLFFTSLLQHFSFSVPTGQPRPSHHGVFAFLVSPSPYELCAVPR
T6 sequence (P33261 whole entry): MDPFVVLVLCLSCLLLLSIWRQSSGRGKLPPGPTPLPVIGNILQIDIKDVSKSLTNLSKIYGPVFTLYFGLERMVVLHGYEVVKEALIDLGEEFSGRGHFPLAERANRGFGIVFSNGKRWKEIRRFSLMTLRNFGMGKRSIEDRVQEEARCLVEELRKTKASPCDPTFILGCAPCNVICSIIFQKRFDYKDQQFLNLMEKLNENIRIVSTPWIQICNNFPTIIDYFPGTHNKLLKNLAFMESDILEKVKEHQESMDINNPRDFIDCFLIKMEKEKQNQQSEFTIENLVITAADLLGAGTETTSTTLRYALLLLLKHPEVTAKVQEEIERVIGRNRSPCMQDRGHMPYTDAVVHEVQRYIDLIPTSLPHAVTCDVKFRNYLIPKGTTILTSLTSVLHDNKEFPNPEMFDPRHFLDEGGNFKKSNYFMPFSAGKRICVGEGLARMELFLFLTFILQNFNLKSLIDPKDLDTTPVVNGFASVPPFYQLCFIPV

SMILES: N#Cc1ccc(-c2ccc(C[C@@H](C#N)NC(=O)[C@@H]3C[C@@H]4C[C@@H]4N3)cc2)cc1
IC50 [1]: 223 nM
inhibition [2]: 97.9%
inhibition [5]: 83.9%

SMILES: N#Cc1ccc(-c2ccc(C[C@@H](C#N)NC(=O)[C@@H]3CN4CCC[C@@H]4CN3)cc2)cc1
inhibition [2]: 22.8%
inhibition [5]: 4.63%

SMILES: Cn1c(=O)oc2ccc(-c3ccc(C[C@@H](C#N)NC(=O)[C@@H]4CNCCCO4)cc3)cc21 [BRENSOCATIB]
remaining at 15 h [6]: 95%
half-life [4]: > 15 h

SMILES: N#Cc1ccc(-c2ccc(C[C@@H](C#N)NC(=O)[C@@H]3CC4CCCC[C@@H]4N3)cc2)cc1 (single isomer, unassigned)
IC50 [1]: 154 nM
inhibition [2]: 99%
IC50 [29]: 1720 nM
inhibition [5]: 88.7%

SMILES: N#Cc1ccc(-c2ccc(C[C@@H](C#N)NC(=O)[C@H]3CN4CCC[C@@H]4CN3)cc2)cc1
inhibition [2]: 1.11%
inhibition [5]: 1.11%

SMILES: N#Cc1ccc(-c2ccc(C[C@@H](C#N)NC(=O)[C@H]3CN4CCC[C@H]4CN3)cc2)cc1
IC50 [1]: 394 nM
inhibition [2]: 95%
inhibition [5]: 68.3%

SMILES: N#Cc1ccc(-c2ccc(C[C@@H](C#N)NC(=O)[C@@H]3CC4(CCCCC4)CN3)cc2)cc1
IC50 [1]: 228 nM
inhibition [2]: 99.3%
inhibition [5]: 84.3%

SMILES: N#Cc1ccc(-c2ccc(C[C@@H](C#N)NC(=O)[C@@H]3COCCN3)cc2)cc1
IC50 [1]: 308 nM
inhibition [2]: 96.3%
remaining at 15 h [6]: 48%
IC50 [29]: 9720 nM
half-life [4]: 15.8 h
inhibition [5]: 75.5%

SMILES: N#Cc1ccc(-c2ccc(C[C@@H](C#N)NC(=O)C3(N)CCOCC3)cc2)cc1
remaining at 1 h [30]: 15%
inhibition [2]: 99.9%
half-life [4]: 0.36 h
inhibition [5]: 99.2%

SMILES: N#Cc1ccc(-c2ccc(C[C@@H](C#N)NC(=O)[C@H]3COCCN3)cc2)cc1
inhibition [2]: 14.2%
inhibition [5]: 2.2%

SMILES: N#Cc1ccc(-c2ccc(C[C@@H](C#N)NC(=O)[C@@H]3CN4CCC[C@H]4CN3)cc2)cc1
inhibition [2]: 0%
inhibition [5]: 1.2%

The next lines start with the values.

IC50 [1]: 91.5 nM
inhibition [2]: 99.1%
remaining at 2 h [3]: 8.5%
half-life [4]: 0.56 h
inhibition [5]: 91.5%
SMILES: N#Cc1ccc(-c2ccc(C[C@@H](C#N)NC(=O)[C@@H]3CCCN3)cc2)cc1

IC50 [1]: 77.6 nM
inhibition [2]: 99.5%
inhibition [5]: 92.4%
SMILES: N#Cc1ccc(-c2ccc(C[C@@H](C#N)NC(=O)[C@@H]3CC4(CC4)CN3)cc2)cc1

IC50 [1]: 9.27 nM
inhibition at 1 µM [7]: 69.7%
inhibition at 1 µM [8]: 2.2%
inhibition at 10 µM [9]: 88.3%
inhibition at 10 µM [10]: 43.7%
inhibition at 1 µM [11]: 11.8%
Selectivity ratio [12]: 93
inhibition at 10 µM [13]: 33.8%
Selectivity ratio [14]: 10800
remaining at 1 h [15]: 6%
Stabilty [16]: Stable
inhibition at 10 µM [17]: 38.4%
inhibition [2]: 100%
Stabilty [18]: Stable
remaining at 15 h [6]: 97%
Selectivity ratio [19]: 4400
remaining at 1 h [20]: 1%
inhibition at 10 µM [21]: 32.4%
remaining at 1 h [22]: 3%
inhibition at 1 µM [23]: 17.1%
inhibition at 1 µM [24]: 15.2%
Stabilty [25]: Stable
Selectivity ratio [26]: 2260
inhibition at 1 µM [27]: 12%
inhibition at 10 µM [28]: 40.1%
IC50 [29]: 699 nM
half-life [4]: > 15 h
inhibition [5]: 99.2%
SMILES: N#Cc1ccc(-c2ccc(C[C@@H](C#N)NC(=O)[C@@H]3C[C@@H]4CCC[C@@H]4N3)cc2)cc1

IC50 [1]: 10.2 nM
inhibition [2]: 99.7%
remaining at 15 h [6]: 0%
IC50 [29]: 69 nM
half-life [4]: 0.56 h
inhibition [5]: 99%
SMILES: N#Cc1ccc(-c2ccc(C[C@@H](C#N)NC(=O)[C@@H]3CC4(CCCC4)CN3)cc2)cc1

inhibition [2]: 50.1%
remaining at 15 h [6]: 100%
inhibition [5]: 6.55%
SMILES: N#Cc1ccc(-c2ccc(C[C@@H](C#N)NC(=O)[C@@H]3C[C@H]4CCC[C@@H]4N3)cc2)cc1

IC50 [1]: 77.7 nM
inhibition [2]: 98.2%
remaining at 15 h [6]: 7%
IC50 [29]: 79.1 nM
half-life [4]: 5.3 h
inhibition [5]: 85.6%
SMILES: N#Cc1ccc(-c2ccc(C[C@@H](C#N)NC(=O)[C@@H]3C[C@H]4CCC[C@H]4N3)cc2)cc1

IC50 [1]: 27.8 nM
inhibition [2]: 98.2%
IC50 [29]: 150 nM
inhibition [5]: 97.2%
SMILES: N#Cc1ccc(-c2ccc(C[C@@H](C#N)NC(=O)[C@@H]3CC4(CCC4)CN3)cc2)cc1

inhibition [2]: 2.19%
inhibition [5]: 3.29%
SMILES: N#Cc1ccc(-c2ccc(C[C@@H](C#N)NC(=O)[C@@H](N)C34CC5CC(CC(O)(C5)C3)C4)cc2)cc1
